Several values for one entry are separate records, joined by “and”; a condition that tells them apart may be missing. Identical values can stand only once.
Test system: mouse
Test: concentration in blood after dosing; negative times count back from the end of exposure
Settings: dosed: tert-amyl methyl ether, inhalation, duration: 6 hr, CD-1 (Charles River)
Procedure, shortened: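 A PubMed search, classifier screening and manual review identified published in vivo toxicokinetic studies, which together with two structured collections supplied concentration-versus-time and amount-versus-time points. Points were mostly digitised from plot screenshots with WebPlotDigitizer, otherwise copied from tables. Dose, route, subject details and medium were hand-curated from each paper, and sampling and analytical methods are those of the sources, often unreported.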

CCC(C)(C)O [tertiary amyl alcohol]
male
Settings	concentration in blood
0.1295 h, 2500 ppm	209000 ng/mL
0.1808 h, 500 ppm	29600 ng/mL
0.1823 h, 500 ppm	32600 ng/mL
0.1835 h, 500 ppm	34900 ng/mL
0.1993 h, 2500 ppm	170000 ng/mL
0.2 h, 2500 ppm	165000 ng/mL
0.2011 h, 2500 ppm	158000 ng/mL
0.5116 h, 500 ppm	16700 ng/mL
0.5437 h, 500 ppm	19500 ng/mL
0.545 h, 500 ppm	22000 ng/mL
0.5455 h, 500 ppm	23100 ng/mL
0.5766 h, 2500 ppm	194000 ng/mL
0.5768 h, 2500 ppm	193000 ng/mL
0.5776 h, 2500 ppm	187000 ng/mL
0.59 h, 2500 ppm	109000 ng/mL
1.057 h, 500 ppm	3620 ng/mL
1.059 h, 500 ppm	7190 ng/mL
1.061 h, 500 ppm	12200 ng/mL
1.062 h, 500 ppm	12600 ng/mL
1.12 h, 2500 ppm	175000 ng/mL
1.123 h, 2500 ppm	155000 ng/mL and 153000 ng/mL and 151000 ng/mL
1.914 h, 500 ppm	752 ng/mL
1.945 h, 500 ppm	139 ng/mL
2.052 h, 2500 ppm	105000 ng/mL
2.058 h, 2500 ppm	66500 ng/mL and 65300 ng/mL
2.059 h, 2500 ppm	57700 ng/mL
4.101 h, 2500 ppm	3630 ng/mL and 1940 ng/mL
9.951 h, 500 ppm	73.9 ng/mL
10.17 h, 2500 ppm	1840 ng/mL
17.96 h, 500 ppm	8.51 ng/mL
18.11 h, 2500 ppm	2120 ng/mL
126 s, 500 ppm	44300 ng/mL
133 s, 2500 ppm	192000 ng/mL
137 s, 2500 ppm	184000 ng/mL
138 s, 2500 ppm	183000 ng/mL
151 s, 500 ppm	57900 ng/mL
343 s, 500 ppm	42500 ng/mL

male, during exposure
Settings	concentration in blood
-6 h, 100 ppm	3.59 ng/mL
-5.999 h, 500 ppm	1220 ng/mL
-5.907 h, 500 ppm	2450 ng/mL
-5.876 h, 500 ppm	2750 ng/mL
-5.873 h, 2500 ppm	2950 ng/mL
-5.818 h, 100 ppm	247 ng/mL and 289 ng/mL
-5.817 h, 100 ppm	326 ng/mL and 401 ng/mL
-5.814 h, 500 ppm	4080 ng/mL
-5.771 h, 100 ppm	487 ng/mL
-5.747 h, 2500 ppm	7170 ng/mL
-5.725 h, 100 ppm	600 ng/mL
-5.72 h, 500 ppm	7750 ng/mL
-5.659 h, 100 ppm	386 ng/mL and 450 ng/mL
-5.567 h, 500 ppm	6220 ng/mL
-5.507 h, 500 ppm	5100 ng/mL
-5.476 h, 100 ppm	694 ng/mL
-5.474 h, 500 ppm	9590 ng/mL
-5.464 h, 2500 ppm	25700 ng/mL
-5.433 h, 2500 ppm	29900 ng/mL
-5.244 h, 2500 ppm	40100 ng/mL
-5.135 h, 500 ppm	11400 ng/mL and 11600 ng/mL
-5.134 h, 500 ppm	13700 ng/mL and 14100 ng/mL
-4.958 h, 100 ppm	720 ng/mL
-4.937 h, 100 ppm	510 ng/mL
-4.936 h, 100 ppm	630 ng/mL
-4.934 h, 100 ppm	828 ng/mL
-4.899 h, 2500 ppm	67100 ng/mL
-4.898 h, 2500 ppm	64100 ng/mL and 61600 ng/mL
-4.897 h, 2500 ppm	57400 ng/mL
-4.057 h, 500 ppm	20900 ng/mL
-4.055 h, 500 ppm	23900 ng/mL
-4.054 h, 500 ppm	26200 ng/mL and 27300 ng/mL
-4 s, 500 ppm	33800 ng/mL
-3.898 h, 100 ppm	686 ng/mL
-3.897 h, 100 ppm	870 ng/mL
-3.895 h, 100 ppm	1130 ng/mL
-3.874 h, 100 ppm	926 ng/mL
-3.797 h, 2500 ppm	131000 ng/mL
-3.796 h, 2500 ppm	123000 ng/mL and 121000 ng/mL
-3.791 h, 2500 ppm	94900 ng/mL
-2.118 h, 500 ppm	33200 ng/mL
-2.087 h, 500 ppm	34400 ng/mL and 34600 ng/mL
-2.086 h, 500 ppm	36700 ng/mL
-1.99 h, 2500 ppm	155000 ng/mL
-1.979 h, 100 ppm	1160 ng/mL
-1.978 h, 100 ppm	1210 ng/mL
-1.96 h, 2500 ppm	162000 ng/mL
-1.957 h, 2500 ppm	146000 ng/mL
-1.953 h, 100 ppm	1570 ng/mL

CCC(C)(C)OC [tertiary amyl methyl ether]
Settings	concentration in blood [ng/mL]
0.102 h, 100 ppm, male	239
0.1024 h, 100 ppm, male	295
0.1031 h, 100 ppm, male	389
0.1368 h, 500 ppm, male	3510
0.1371 h, 500 ppm, male	4130
0.1374 h, 500 ppm, male	4840
0.1381 h, 500 ppm, male	6060
0.1502 h, 100 ppm, male	655
0.1928 h, 2500 ppm, male	29900
0.1936 h, 2500 ppm, male	24400
0.3202 h, 500 ppm, male	2390
0.3841 h, 2500 ppm, male	24800
0.385 h, 2500 ppm, male	19700
0.3858 h, 2500 ppm, male	14700
0.4399 h, 100 ppm, male	209
0.444 h, 2500 ppm, female	22700
0.4444 h, 2500 ppm, female	20100
0.4448 h, 2500 ppm, female	17200
0.4618 h, 100 ppm, male	127
0.4629 h, 100 ppm, male	273
0.8712 h, 500 ppm, male	37.4
0.8718 h, 500 ppm, male	1260
0.9575 h, 2500 ppm, male	15100
0.9591 h, 2500 ppm, male	4950
0.9832 h, 2500 ppm, female	10000
1.014 h, 2500 ppm, female	15500
1.656 h, 100 ppm, male	2.6
2.039 h, 2500 ppm, male	5350
2.04 h, 2500 ppm, male	286
9.736 h, 500 ppm, male	67.1
9.816 h, 100 ppm, male	1.38
9.95 h, 2500 ppm, male	153
17.75 h, 100 ppm, male	3.94
17.86 h, 2500 ppm, male	441
57.5 min, 2500 ppm, male	10000
224 s, 2500 ppm, female	37500
226 s, 2500 ppm, female	34900
229 s, 2500 ppm, female	29400

during exposure
Settings	concentration in blood
-171 s, 100 ppm, male	1330 ng/mL
-165 s, 100 ppm, male	1570 ng/mL
-160 s, 100 ppm, male	1750 ng/mL
-6 h, 100 ppm, male	1190 ng/mL
-6 h, 2500 ppm, male	19400 ng/mL
-5.956 h, 100 ppm, male	1080 ng/mL
-5.842 h, 100 ppm, male	1220 ng/mL
-5.755 h, 100 ppm, male	806 ng/mL
-5.69 h, 500 ppm, male	7230 ng/mL
-5.688 h, 500 ppm, male	9580 ng/mL
-5.663 h, 100 ppm, male	1040 ng/mL
-5.662 h, 100 ppm, male	1100 ng/mL
-5.642 h, 100 ppm, male	814 ng/mL
-5.627 h, 2500 ppm, female	37500 ng/mL
-5.168 h, 500 ppm, male	7230 ng/mL
-5.167 h, 500 ppm, male	8960 ng/mL
-5.138 h, 500 ppm, male	5900 ng/mL
-5.124 h, 100 ppm, male	780 ng/mL
-5.123 h, 100 ppm, male	866 ng/mL
-5.122 h, 100 ppm, male	1090 ng/mL
-5.094 h, 2500 ppm, female	64100 ng/mL
-5.092 h, 2500 ppm, female	54400 ng/mL
-5.089 h, 2500 ppm, female	32500 ng/mL
-5.084 h, 2500 ppm, male	49400 ng/mL
-5.083 h, 2500 ppm, male	44300 ng/mL
-5.081 h, 2500 ppm, male	34600 ng/mL
-5.077 h, 2500 ppm, male	9690 ng/mL
-5.053 h, 2500 ppm, male	59500 ng/mL
-4.247 h, 500 ppm, male	9570 ng/mL
-4.246 h, 500 ppm, male	11400 ng/mL
-4.245 h, 500 ppm, male	12000 ng/mL
-4.086 h, 100 ppm, male	926 ng/mL
-4.061 h, 100 ppm, male	1220 ng/mL
-4.06 h, 100 ppm, male	1360 ng/mL
-4.007 h, 2500 ppm, male	71700 ng/mL
-4.005 h, 2500 ppm, male	61100 ng/mL
-3.988 h, 2500 ppm, female	67100 ng/mL
-3.987 h, 2500 ppm, female	61600 ng/mL
-3.974 h, 2500 ppm, male	66600 ng/mL
-3.972 h, 2500 ppm, male	49300 ng/mL
-2.21 h, 500 ppm, male	33800 ng/mL
-2.166 h, 2500 ppm, male	78800 ng/mL
-2.165 h, 2500 ppm, male	72500 ng/mL
-2.164 h, 2500 ppm, male	66200 ng/mL
-2.159 h, 2500 ppm, female	96100 ng/mL
-2.144 h, 100 ppm, male	1310 ng/mL and 1340 ng/mL
-2.142 h, 100 ppm, male	1570 ng/mL
-2.129 h, 500 ppm, male	11900 ng/mL
-2.128 h, 500 ppm, male	13700 ng/mL
-2.127 h, 500 ppm, male	15500 ng/mL
-2.125 h, 2500 ppm, female	81400 ng/mL
-2.122 h, 100 ppm, male	1220 ng/mL
-0.1963 h, 500 ppm, male	12000 ng/mL
-0.1937 h, 500 ppm, male	17200 ng/mL
-0.1933 h, 500 ppm, male	17800 ng/mL
-0.1652 h, 2500 ppm, male	83400 ng/mL
-0.1636 h, 2500 ppm, male	73700 ng/mL
-0.1617 h, 2500 ppm, male	61500 ng/mL
-0.1057 h, 2500 ppm, female	101000 ng/mL
-0.1034 h, 2500 ppm, female	86400 ng/mL
-0.1026 h, 2500 ppm, female	81300 ng/mL
